This is a sample that favours compounds with a hit; in the whole collection about 3.7% have one here.
Granule exo inh – blocks lytic granule exocytosis | TALL-104 LAMP-1 surface exposure, flow cytometry; cells stimulated with thapsigargin and PMA | inhibition, % at 10 µM | 360,000 compounds, 0.66% hits | AID 651702;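 active = inhibition above about 55%, limit read from the data; inconclusive = no clear call, values can overlap the other calls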
Myeloid diff 2 – myeloid differentiation induction; ER-HoxA9 myeloid progenitors, lysozyme-GFP differentiation, flow cytometry; 360,000 compounds, 1% hits; calls only at 10 µM;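 active = normalized GFP-positive differentiation at or above the plate's own cutoff, the solvent-only control mean plus 3 SD; inconclusive = no clear call, values can overlap the other calls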;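 also: cells exposed to compound for four days before flow analysis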
EBI2 block – blocks human EBI2 receptor beta-arrestin signaling; EBI2 beta-arrestin recruitment, luminescence, 7a,25-OHC stimulated; 360,000 compounds, 0.81% hits; P32249; inhibition, % at 5 µM; AID 651636; in the data active = inhibition above about 38%;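 also: enzyme fragment complementation signal reports receptor beta-arrestin coupling in cells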
Target sequence (P32249 whole entry, looked up, the tested form may be a part): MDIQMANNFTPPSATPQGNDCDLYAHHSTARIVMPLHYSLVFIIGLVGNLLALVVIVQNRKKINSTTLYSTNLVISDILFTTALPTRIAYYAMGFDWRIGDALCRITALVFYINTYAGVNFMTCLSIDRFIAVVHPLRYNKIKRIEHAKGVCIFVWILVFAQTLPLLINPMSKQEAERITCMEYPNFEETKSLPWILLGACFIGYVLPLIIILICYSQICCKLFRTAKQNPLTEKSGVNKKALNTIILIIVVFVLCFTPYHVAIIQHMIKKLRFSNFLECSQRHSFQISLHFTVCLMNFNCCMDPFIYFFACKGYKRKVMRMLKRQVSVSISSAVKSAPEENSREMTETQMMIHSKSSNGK
MC4R barr agon – activates human MC4R beta-arrestin recruitment; P32245; U2OS MC4R beta-arrestin complementation, luminescence; percent of melanotan II response, DMSO zero; activation, % at 8.9 µM; 360,000 compounds, 0.98% hits; AID 540308;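 active = activation above a per-plate cutoff, the mean activation of sample wells on that plate plus 3 SD, cut at about 8% in these data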
Target sequence (P32245 whole entry, looked up): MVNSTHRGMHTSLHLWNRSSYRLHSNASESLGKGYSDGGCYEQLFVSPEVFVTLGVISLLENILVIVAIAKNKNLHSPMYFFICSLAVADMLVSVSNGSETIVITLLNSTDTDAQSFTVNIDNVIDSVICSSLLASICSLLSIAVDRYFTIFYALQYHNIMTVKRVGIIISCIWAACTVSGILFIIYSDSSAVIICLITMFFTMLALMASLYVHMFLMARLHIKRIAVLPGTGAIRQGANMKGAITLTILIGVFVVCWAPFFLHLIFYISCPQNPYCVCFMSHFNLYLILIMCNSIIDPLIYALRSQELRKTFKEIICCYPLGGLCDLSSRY
MC4R antag cAMP – blocks human MC4R cAMP signaling; P32245; AID 540295; inhibition, % at 6.5 µM; MC4R-expressing cells, MTII-stimulated cAMP, LANCE TR-FRET; 360,000 compounds, 0.48% hits;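 active = inhibition above its plate's cutoff, the mean of tested wells on that plate plus 3 SD, cut at about 29% in these data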
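material = U2OS cells stably expressing human melanocortin 4 receptor (MC4R) | also added = Melanotan II challenge | dosing = single nominal compound dose of 6.5 µM | detection = TR-FRET with Eu-cAMP and labeled anti-cAMP, 671 nm | replication = singlicate | timing = compound 30 min, challenge 1 h, detection 1 h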
Myeloid diff – promotes myeloid progenitor differentiation; shares compounds with Myeloid diff 2; ER-HoxA9 myeloid progenitors, GFP/Mac1 double-positive flow; calls only; 2,300 compounds, 2% hits; AID 651706;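 active = share of green or green-and-red cells above 9 and 9% in run 1 or 4 and 3% in run 2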
GFP autofluor – flagged as fluorescent in myeloid differentiation counter-screen; shares compounds with Myeloid diff 2; ER-HoxA9 myeloid progenitors, no estrogen, GFP autofluorescence flow cytometry; vehicle wells 0%, positive control 100%; fluorescence response, % (no concentration beside the values); 2,300 compounds, 7.4% hits; AID 651707;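 active = over 5% cells positive for green fluorescent reporter, or over 2% positive for both it and APC stain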
Of the large screens only hits and unclear results are named; the others gave an inactive call (follow-up assays come after a bar, where shown).

COC(=O)COc1ccc(-n2cnnn2)cc1	none
O=C(NCC(=O)N1CC=C(c2ccccc2)CC1)c1ccc(F)cc1	none
O=C1c2cc3c(cc2CCC1c1ccc2c(c1)OCO2)OCO3 (centres undefined)	none
Cc1ccc(-c2cc3ccccc3nc2N)cc1	none
C[C@@H]1CC2=C(C(=O)OC(C)(C)O2)[C@H](c2ccc(Cl)cc2)O1	none (no result: MC4R barr agon, MC4R antag cAMP)
COc1ccc(C(=O)Nc2nccs2)cc1OC	Myeloid diff 2 active | Myeloid diff inactive | GFP autofluor inactive
CCCCn1c(-c2ccc(C(C)(C)C)cc2)nc2cc3[nH]c(=O)c(C(C)C)nc3cc21	Myeloid diff 2 active | Myeloid diff inactive | GFP autofluor inactive
O=C(OC1CC2CC1[C@H]1CCCCN1C2=O)N1CCN(C(=O)c2ccccc2)CC1 (some centres undefined)	none (no result: MC4R barr agon, MC4R antag cAMP)
CC(C)(C)OC(=O)N(CCc1ccccc1)Cc1ccccc1OCc1cccc(NC(=O)C2CC2)c1	Myeloid diff 2 active | Myeloid diff inactive | GFP autofluor inactive
O=C(NC1=NCCS1)c1ccccc1	none
COc1cccc(NC(=S)N2CCN(C/C=C/c3ccccc3)CC2)c1	none
Oc1cc(-c2ccncc2)cc2cccnc12	Myeloid diff 2 active | Myeloid diff inactive | GFP autofluor inactive
O=C(CSc1nnc(-c2ccccc2F)o1)Nc1ccc(N2CCOCC2)cc1	none
CCc1nc2ccc(C(=O)N(C)Cc3ccccc3)cn2c1N(C)Cc1ccc(OC)cc1	none
CCc1nnc(NC(=O)CCS(=O)(=O)Cc2ccccc2)s1	Myeloid diff 2 active | Myeloid diff inactive | GFP autofluor inactive
NC(=O)c1ccsc1NC(=O)COC(=O)C1CC2CCCC(C1)C2=O (centres undefined)	none
O=CNc1ccc2c3c(cccc13)-c1ccccc1-2	Myeloid diff 2 active | Myeloid diff inactive | GFP autofluor inactive
CCc1ccc2oc(C(=O)Nc3nonc3C)c(C)c2c1	none
COc1ccc([C@H]2[C@@H]3C=CCC[C@@]3(C)C(=O)N2Cc2ccccc2)cc1Cl	none | Myeloid diff inactive | GFP autofluor inactive
Cc1ccccc1S(=O)(=O)c1cc2ccccc2nc1N	none | Myeloid diff inactive | GFP autofluor inactive
Cc1cc(C)n(-c2nc3ccccc3nc2N2CCN(C(=O)c3ccc(F)cc3)CC2)n1	none | Myeloid diff inactive | GFP autofluor inactive
COc1cccc(C(C(=O)NC2CCCC2)N(C(=O)CNC(=O)c2ccco2)c2cccnc2)c1 (centres undefined)	none
CN1/C(=C\P(=O)(N(C)C)N(C)C)C(C)(C)c2ccccc21	Myeloid diff 2 active | Myeloid diff inactive | GFP autofluor 82
COCCCN1C(=O)C(=O)/C(=C(/O)c2ccc(OC(C)C)cc2)C1c1ccncc1 (centres undefined)	none | Myeloid diff inactive | GFP autofluor inactive
CN1CCS/C1=C/C=C1/SC(=S)N(Cc2ccccc2)C1=O	Myeloid diff 2 active | Myeloid diff inactive | GFP autofluor 23
Cc1ccc(-c2onc3ccc(C4OCCO4)cc23)cc1	none
Cc1ccccc1C(=O)N1CCC1(C)C(=O)NC(C)C (centres undefined)	none
O=C(CCC(=O)NC1CCCCC1)N/N=C/c1ccncc1	none
O=C(Nc1cccc2ccccc12)/C(=C\c1cccc([N+](=O)[O-])c1)NC(=O)c1cccs1	Myeloid diff 2 active | Myeloid diff inactive | GFP autofluor inactive
CCN1CCN(C(=O)/C=C/c2ccc(OC)c(OC)c2)CC1	none
O=C(CCc1nnc(Cc2c[nH]c3ccccc23)o1)NCC1CC12CCCCC2 (centres undefined)	none | Myeloid diff inactive | GFP autofluor inactive
COCc1cc(=O)[nH]c(Nc2nc3ccc(C)cc3o2)n1	none | Myeloid diff inactive | GFP autofluor inactive
c1ccc(NC2=Nc3ccccc3CC2)cc1	Myeloid diff 2 active | Myeloid diff inactive | GFP autofluor inactive
CN1CCN(c2ccccc2/C=C2/C(=O)Nc3ccccc32)CC1	Granule exo inh inconclusive | Myeloid diff inactive | GFP autofluor 83
CCOC(=O)C1(CCc2ccccc2)CCN(C(=O)C2CCOCC2)CC1	none
COc1ccc(N2C(=O)CN=C2Nc2nc(C)cc(C)n2)cc1OC	Myeloid diff 2 active | Myeloid diff inactive | GFP autofluor inactive
CNc1nc(Nc2ccc([N+](=O)[O-])cc2)nc(OCC(F)(F)F)n1	none
Cc1ccc(S(=O)(=O)N(C)Cc2cc3ccccc3[nH]c2=O)cc1	none | Myeloid diff inactive | GFP autofluor inactive
CCOC(=O)c1c(C)[nH]c(N=Nc2ccc(OC)cc2)c1C	none
CCCCn1nc(NC(=O)COC)c2cc3cc(OC)ccc3nc21	none | Myeloid diff inactive | GFP autofluor inactive
O=c1cc(CN2CCN(C/C=C/c3ccccc3)CC2)c2cc(O)c(-c3ccccc3)cc2o1	none
CCN(CC)C(=O)[C@H]1CC(CC(=O)NCc2ccco2)C(=O)N2CCc3c([nH]c4ccc(OC)cc34)[C@]12C (some centres undefined)	none
COc1ccc(-n2nc(C(=O)NCC(=O)N3CCN(c4cccc(Cl)c4)CC3)c3ccccc3c2=O)c(OC)c1	none | Myeloid diff inactive | GFP autofluor inactive
O=C(OCC(=O)N(CCc1ccccc1)Cc1ccccc1)c1cccc(O)c1	none
Cc1ccccc1CSc1nnc(-c2cccs2)n1Cc1ccco1	none
O=C(Nc1ccccc1)N1CCn2c1nc1ccccc12	none
O=C(Nc1ccc(-c2nc3ccccc3[nH]2)cc1)c1ccc2c(c1)OCO2	none
CCOC(=O)C1CCN(C(=O)COC(=O)/C=C/c2ccc([N+](=O)[O-])cc2)CC1	none | Myeloid diff inactive | GFP autofluor inactive
O=[N+]([O-])c1ccccc1SN(Cc1ccccc1)c1ccccn1	none | Myeloid diff inactive | GFP autofluor inactive
COCCCNC(=O)Cn1nnc(-c2ccc(NC(=O)c3ccc(F)cc3)cc2)n1	none | Myeloid diff inactive | GFP autofluor inactive
COc1ccc(C(CCNCc2ccccc2)c2ccc(F)cc2)cc1 (centres undefined)	none | Myeloid diff inactive | GFP autofluor inactive
O=C(CSc1nc2ccccc2c(=O)n1CCCO)Nc1ccc2c(c1)OCCO2	none
COc1ccc(CC(=O)NC2CCN(CC(=O)N3CCCc4ccccc43)CC2)cc1OC	none | Myeloid diff inactive | GFP autofluor inactive
O=C(Nc1ccccc1)/C(=C/c1cccc(Br)c1)NC(=O)c1ccco1	Myeloid diff 2 active | Myeloid diff inactive | GFP autofluor inactive
CSc1nnc(NC(=O)c2nc(S(=O)(=O)Cc3ccccc3)ncc2Cl)s1	none
Oc1[nH]c2ccccc2c1/C=N/c1nccs1	none | Myeloid diff inactive | GFP autofluor inactive
